{"data": "Measurements of several laboratories", "CDKL1": "Cyclin-dependent kinase-like 1 (CDKL1, Homo sapiens, UniProt Q00532)", "ULK1": "Serine/threonine-protein kinase ULK1 (ULK1, Homo sapiens, UniProt O75385)", "MAP3K11": "Mitogen-activated protein kinase kinase kinase 11 (MAP3K11, Homo sapiens, UniProt Q16584)", "note": "Protocols differ between the studies behind these lines."}
{"SMILES": "Cn1c2c(c3ccc(Cl)c(Cl)c31)C(C#N)C1(CCOCC1)NC2=O (stereo not shown)", "target": "CDKL1", "test": "thermal stability, DSF", "setting": "10 µM", "measurement": "ΔTm", "result": "-0.1 °C"}
{"SMILES": "CN1CCc2cc(Nc3ncc(C4CC4)c(NCCCNC(=O)C4CCC4)n3)ccc2C1", "target": "ULK1", "test": "enzyme activity, inhibitor, radiometric", "setting": "1 µM", "measurement": "remaining activity", "result": "1%"}
{"SMILES": "CNC(=O)c1cc2c(Oc3ccc(NC(=O)C4(C(=O)Nc5ccc(F)cc5)CC4)cc3)ccnc2cc1OC", "target": "Hepatocyte growth factor receptor (MET, Homo sapiens, UniProt P08581)", "test": "enzyme activity, inhibitor, radiometric", "setting": "1 µM", "measurement": "inhibition", "result": "99%"}
{"SMILES": "Cn1c2c(c3ccc(Cl)c(Cl)c31)C(C#N)C1(CCNCC1)NC2=O (racemic)", "target": "CDKL1", "test": "thermal stability, DSF", "setting": "10 µM", "measurement": "ΔTm", "result": "0.9 °C"}
{"SMILES": "Cc1cc(NC(=O)c2cccc3cc(-c4cccc5[nH]nc(N)c45)ccc23)ccc1F", "target": "Hepatocyte growth factor receptor (MET, Homo sapiens, UniProt P08581, Y1230C)", "test": "enzyme activity, inhibitor", "setting": "0.1 µM", "measurement": "activity vs control", "result": "92%"}
{"SMILES": "Cc1cnc(NC2CCOCC2)nc1-n1cnc(C(=O)NC(CN)c2cc(F)cc(Cl)c2)c1 (stereo not shown)", "target": "Hepatocyte growth factor receptor (MET, Homo sapiens, UniProt P08581, Y1230D)", "test": "enzyme activity, inhibitor, radiometric", "setting": "1 µM", "measurement": "remaining activity", "result": "97%"}
{"SMILES": "Cc1nn(CC(F)(F)F)cc1Nc1ncc(Br)c(NCCCNC(=O)C2CCC2)n1", "target": "MAP3K11", "test": "enzyme activity, inhibitor, radiometric", "setting": "1 µM", "measurement": "remaining activity", "result": "36%"}
{"SMILES": "Cc1ccc(NC(=O)c2ccc(C)c(C(F)(F)F)c2)cc1C#Cc1nn(C2CCC(O)CC2)c2ncnc(N)c12 (stereo not shown)", "target": "Hepatocyte growth factor receptor (MET, Homo sapiens, UniProt P08581, D1228N)", "test": "cell-free assay", "setting": "10 µM", "measurement": "remaining signal", "result": "103%"}
{"SMILES": "O=C(NCCCNc1nc(Nc2cccc(CN3CCOCC3)c2)ncc1C1CC1)C1CCC1", "target": "ULK1", "test": "enzyme activity, inhibitor, radiometric", "setting": "1 µM", "measurement": "remaining activity", "result": "9%"}
{"SMILES": "Cn1c2c(Cl)c(Cl)ccc2c2cc[nH]c(=O)c21", "target": "TRAF2 and NCK-interacting protein kinase (TNIK, Homo sapiens, UniProt Q9UKE5)", "test": "thermal stability, DSF", "setting": "10 µM", "measurement": "ΔTm", "result": "0.7 °C"}
{"SMILES": "NS(=O)(=O)c1ccc(CNc2nc(Nc3cccc(CN4CCOCC4)c3)ncc2Br)cc1", "target": "ULK1", "test": "enzyme activity, inhibitor, radiometric", "setting": "1 µM", "measurement": "remaining activity", "result": "50%"}
{"SMILES": "CN1CCC2(CC1)NC(=O)c1c(c3ccc(Cl)c(Cl)c3n1C)C2C#N (racemic)", "target": "CDKL1", "test": "thermal stability, DSF", "setting": "10 µM", "measurement": "ΔTm", "result": "0 °C"}
{"SMILES": "FC(F)(F)Oc1cccc(-c2cnc3ccc(-c4ccncc4)nn23)c1", "target": "Mitogen-activated protein kinase kinase kinase 1 (MAP3K1, Homo sapiens, UniProt Q13233)", "test": "enzyme activity, inhibitor, radiometric", "setting": "5 µM", "measurement": "activity vs control", "result": "94%"}
{"SMILES": "NS(=O)(=O)c1ccc(CNc2ccnc(Nc3cccc(NC(=O)N4CCCC4)c3)n2)cc1", "target": "MAP3K11", "test": "enzyme activity, inhibitor, radiometric", "setting": "1 µM", "measurement": "remaining activity", "result": "89%"}
{"SMILES": "Cn1c2c(c3ccc(Cl)c(Cl)c31)C(C#N)C(C)(C)NC2=O (stereo not shown)", "target": "CDKL1", "test": "thermal stability, DSF", "setting": "10 µM", "measurement": "ΔTm", "result": "0 °C"}
{"SMILES": "CCN1CCN(Cc2ccc(NC(=O)c3ccc(C)c(Oc4ccnc5[nH]ccc45)c3)cc2C(F)(F)F)CC1", "target": "Eukaryotic elongation factor 2 kinase (EEF2K, Homo sapiens, UniProt O00418)", "test": "target engagement in cells, inhibitor, chemoproteomics", "system": "Huh-7", "setting": "10 µM", "measurement": "inhibition", "result": "-20.2%"}
{"SMILES": "Nc1ncnc2occ(-c3ccc(NC(=O)Nc4cc(C(F)(F)F)ccc4F)cc3)c12", "target": "Myosin-IIIa (MYO3A, Homo sapiens, UniProt Q8NEV4)", "test": "cell-free assay", "setting": "20 µM", "measurement": "remaining signal", "result": "0.05%"}
{"SMILES": "N#CC1c2c([nH]c3c(Cl)c(Cl)ccc23)C(=O)NC12CCCCC2 (racemic)", "target": "CDKL1", "test": "thermal stability, DSF", "setting": "10 µM", "measurement": "ΔTm", "result": "0.2 °C"}
{"SMILES": "NS(=O)(=O)c1ccc(CNc2ccnc(Nc3cccc(CN4CCOCC4)c3)n2)cc1", "target": "MAP3K11", "test": "enzyme activity, inhibitor, radiometric", "setting": "1 µM", "measurement": "remaining activity", "result": "95%"}
